Tested on: MS2 coat protein
Assay: apparent Kd, MS2 coat protein; higher = weaker binding; RNA-MaP array; tryptophan 2.4 mM where present
Settings: designed as: ON switch for tryptophan
In short: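 In 100 mM Tris-HCl pH 7.5, 80 mM KCl, 4 mM MgCl2, BSA, DTT, yeast tRNA and Tween-20, SNAP-549-labelled MS2 coat protein was titrated from 0.7 or 1.5 nM, doubling to 3 µM, over designs transcribed by stalled E. coli RNA polymerase on Illumina sequencing-chip clusters. This was done first without ligand, then with ligand held constant. After green signal was normalised to red-channel RNA signal and control-cluster median Fmax, the apparent Kd was taken as the median of filtered per-cluster binding-curve fits.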

## AUUCAUGGAAACAUGACAUACAUAACCGGUCGAGGACCGGUACGGCCGCCACUCGGUUGGUGGCACAUGAGGAUCACCCAUGUUA
No ligand
  apparent Kd: 23.9 nM
Ligand present: tryptophan
  apparent Kd: 26.4 nM

Source: the EternaBench riboswitch data
